Experiment [1] is filed under the species Mus musculus. In words: Inhibition of reserpine-induced hypothermia in mice by peroral dose. The settings on record: po, read-out: MED. It counts as functional. In short, it runs like this:
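Mice were housed at 18–20 °C, given reserpine 2 mg/kg sc, and kept there 18 h. Rectal temperature was then taken, followed by saline or drug po. Temperatures were re-measured, typically at 0.5, 1.0, 2.0 and 14 h. The value is the minimal effective dose (mg/kg po) that inhibits hypothermia.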

Experiment [2] relates to Rattus norvegicus. Nature of the experiment: Percentage inhibition of carrageenan-induced rat foot edema at a dose of 32 mg/kg when administered perorally (po). It counts as functional. Summed up: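 Rats were dosed po, and 1 h later 0.05 mL of 2-week-old 1% carrageenan in distilled water was injected into the plantar tissue. Paw volume was measured immediately and 3 h after injection. The increase in foot volume was the individual response.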

Experiment [3] in a line: Inhibition of phosphodiesterase 4 from guinea pig lung. Details: species or system Cavia porcellus. Summed up: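 Guinea pig lung was homogenized in Bistris buffer (pH 6.5) with 50 μM final PMSF and centrifuged at 12000g at 4 °C. The supernatant went onto DEAE-Sepharose and was eluted with a 0.05–1.0 M sodium acetate gradient, pooling rolipram-sensitive fractions. The assay used 50 mM Tris/10 mM MgCl₂ (pH 7.5) and 1 μM final [³H]cAMP, with compound added in 4% DMSO, for 10 min at 37 °C. Reaction was stopped by boiling; [³H]5'-AMP was separated on boronate gel and counted. IC₅₀ came from 4 log concentrations, each in triplicate.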

For experiment [4], the species on record is Mus musculus. Nature of the experiment: Inhibition of immobility in mouse forced swim test by peroral dose. Format: functional. The settings on record: po, read-out: MED. In short, it runs like this: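 Compounds were dissolved in saline and given po to mice at 1 mL/100 g. One hour later, mice were put in 1-L beakers of water at 22–24 °C, deep enough that tails could not touch the bottom. Observation followed a 2-min habituation.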

Experiment [5] relates to Rattus norvegicus. In words: Percentage inhibition of carrageenan-induced rat foot edema at a dose of […] when administered perorally (po). It counts as functional. The settings on record: dose 3.2 mg/kg. (The carrageenan paw model is a standard test of acute inflammation.)

As usually defined, the inhibition in vivo is the share of the control response that was lost under treatment. Read a high inhibition in vivo as a response far below the control. One may read the IC50 as the concentration that gives 50% inhibition. Higher therefore signals weaker potency. Turning to `COC(=O)c1cccc(-n2c(=O)[nH]c(=O)c3ccccc32)c1`, in the experiment filed under Mus musculus [1], the minimal effective dose is < 320 µg/kg. At 32 mg/kg the inhibition in vivo in the experiment on Rattus norvegicus [2] was 5%. For the same compound, the IC50 in experiment [3] was > 100 µM.
On to `COC(=O)c1cccc(-n2c(=O)n(CC3CC4CCC3C4)c(=O)c3cccnc32)c1` (stereo not drawn), for which the results for the minimal effective dose in the experiment filed under Mus musculus [4] and in the experiment listed under Mus musculus [1] were 1000 µg/kg and 1 µg/kg, respectively. Besides, in experiment [3], the IC50 is 0.89 µM.
On to `COC(=O)c1cccc(-n2c(=O)n(Cc3ccccc3)c(=O)c3cccnc32)c1`, for which the minimal effective dose in the experiment listed under Mus musculus [4] and in the experiment listed under Mus musculus [1] was 10 µg/kg in each case. This compound yielded an inhibition in vivo at […] with Rattus norvegicus [5] of 50%.
`CCn1c(=O)c2cccnc2n(-c2cccc(C(=O)OC)c2)c1=O` showed an IC50 in experiment [3] of 25.9 µM.
With `CCn1c(=O)c2ccccc2n(-c2cccc([N+](=O)[O-])c2)c1=O` [NITRAQUAZONE], the minimal effective dose in the experiment filed under Mus musculus [4] is 3200 µg/kg; in the experiment filed under Mus musculus [1] it was 1 µg/kg. Further, in the experiment with Rattus norvegicus [5], the inhibition in vivo at […] stood at 43%. The compound also yielded an IC50 in experiment [3] of 11.4 µM.
For `COc1ccc(C2CNC(=O)C2)cc1OC1CCCC1` (stereo not drawn) [ROLIPRAM], the minimal effective dose in the experiment filed under Mus musculus [4] came to 1780 µg/kg; in the experiment listed under Mus musculus [1], 0.03 µg/kg. In the experiment with Rattus norvegicus [2], this compound registered an inhibition in vivo at 32 mg/kg of 41%. In experiment [3], this compound came in with an IC50 of 0.59 µM.
With `COC(=O)c1cccc(-n2c(=O)n(Cc3ccccc3)c(=O)c3ccccc32)c1`, the minimal effective dose in the experiment listed under Mus musculus [4] is > 32000 µg/kg; in the experiment listed under Mus musculus [1] it was 100 µg/kg. For the same compound, the inhibition in vivo at 32 mg/kg with Rattus norvegicus [2] is 25%. Also, in experiment [3], the IC50 was 0.23 µM.
`CNC(=O)c1cccc(-n2c(=O)n(Cc3ccccc3)c(=O)c3ccccc32)c1` registered an IC50 in experiment [3] of 21.4 µM. That is a double-digit micromolar value.
`CCn1c(=O)c2ccccc2n(-c2cccc(C(=O)OC)c2)c1=O` yielded an inhibition in vivo at 32 mg/kg with Rattus norvegicus [2] of 19%. In addition, in experiment [3], the IC50 stood at 3.8 µM.
In the case of `COC(=O)c1cccc(-n2c(=O)n(CC3CCCC3)c(=O)c3cccnc32)c1`, the minimal effective dose in the experiment filed under Mus musculus [4] amounted to 1000 µg/kg; in the experiment filed under Mus musculus [1], 3 µg/kg. In experiment [3], this compound registered an IC50 of 1.52 µM.

Values taken from ChEMBL document CHEMBL1125241, “Structure-activity relationship of quinazolinedione inhibitors of calcium-independent phosphodiesterase” (J Med Chem, 1991).
